# According to PubChem BioAssay AID651576 (The Scripps Research Institute Molecular Screening Center, 2012):
# “And” between values parts separate entries of the source, which are not always exact repeats. Equal entries are not always repeated. The source made the active and inactive calls.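 How the source made its calls: active means inhibition of at least 50%, averaged over three replicate wells; inactive means inhibition below 50%.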
# Test system: HCV core protein (core106) dimerization, Hepatitis C virus
# Experiment: disruption of HCV core self-association – biochemical, AlphaScreen luminescence, single dose 15 µM, powder samples, late-stage follow-up (AID 651576)
# Details: AlphaScreen GST/Flag-core106 dimerization, at 15 µM, hits give high values
# Outline: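 material = HCV core106 dimerization between GST-tagged and Flag-tagged core106 proteins | medium = HEPES pH 7.5 with DTT and CHAPS | probe or stimulus = acceptor and donor beads at 20 µg/mL each | timing = protein preincubation 1 h at room temperature, 1 h per bead step | technique = AlphaScreen luminescence | evaluation = percent signal inhibition relative to uninhibited control wells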
row,SMILES,inhibition
1,Cc1ccc(Cc2c(C)nc3nc(SCC(=O)N4C[C@@H]5C[C@H]4CN5C(=O)CSc4nc5nc(C)c(Cc6ccc(C)cc6)c(C)n5n4)nn3c2C)cc1,67%
2,Cc1ccc(Cc2c(C)nc3nc(SCC(=O)N4CCNCC4)nn3c2C)cc1,42% (inactive)
3,Cc1ccc(Cc2c(CCc3ccccc3)nc3nc(SC(Cc4ccccc4)C(=O)NCCN4CCOCC4)nn3c2C)cc1 (stereo not given),85%
4,CCN(CC)C(=O)CSc1nc2nc(C)c(Cc3ccc(C)cc3)c(C)n2n1,11% (inactive)
5,Cc1ccc(Cc2c(C)nc3nc(SCC(=O)N4CCSCC4)nn3c2C)cc1,63%
6,CCN(CC)CCCNC(=O)CSc1nc2nc(C)c(Cc3ccc(C)cc3)c(C)n2n1,65%
7,Cc1ccc(Cc2c(C)nc3nc(SCC(=O)NCCCCNC(=O)CSc4nc5nc(C)c(Cc6ccc(C)cc6)c(C)n5n4)nn3c2C)cc1,88%
8,Cc1ccc(Cc2c(C)nc3nc(SCC(=O)N4CCCCC4)nn3c2C)cc1,41% (inactive)
9,Cc1ccc(Cc2c(C)nc3nc(SCC(=O)NCCNC(=O)CSc4nc5nc(C)c(Cc6ccc(C)cc6)c(C)n5n4)nn3c2C)cc1,52%
10,Cc1cccc(Cc2c(C)nc3nc(SCC(=O)NC4CCN(C(=O)CSc5nc6nc(C)c(Cc7cccc(C)c7)c(C)n6n5)C4)nn3c2C)c1 (stereo not given),80%
11,Cc1ccc(Cc2c(C)nc3nc(SCC(=O)NCC[N+]4(Cc5ccc(F)cc5)CCN(Cc5ccc(F)cc5)CC4)nn3c2C)cc1,< 50% (inactive)

# Further lines, results first:
row,inhibition,SMILES
1,53%,Cc1ccc(Cc2c(C)nc3nc(SCC(=O)NCCN4CCCN(S(C)(=O)=O)CC4)nn3c2C)cc1
2,< 50% (inactive),Cc1ccc(Cc2c(C)nc3nc(SCC(=O)NCCN4CCN(S(C)(=O)=O)CC4)nn3c2C)cc1
3,< 50% (inactive),Cc1ccc(Cc2c(C)nc3nc(SCC(=O)NCCN4CCCNCC4)nn3c2C)cc1
4,97% and 82%,Cc1ccc(Cc2c(C)nc3nc(SCC(=O)NCCN4CCCCCC4)nn3c2C)cc1
5,< 50% (inactive),Cc1nc2nc(SCC(=O)NCCN3CCOCC3)nn2c(C)c1Cc1ccc(Br)cc1
6,51%,Cc1ccc(Cc2c(C)nc3nc(SCC(=O)NCCN4CCNCC4)nn3c2C)cc1
7,< 50% (inactive),Cc1ccc(Cc2c(C)nc3nc(SCC(=O)NCCN4CCCC4)nn3c2C)cc1
8,< 50% (inactive),CC(=O)N1CCN(CCNC(=O)CSc2nc3nc(C)c(Cc4ccc(C)cc4)c(C)n3n2)CC1
9,22% (inactive),Cc1ccc(Cc2c(C)nc3nc(SCC(=O)NCCC4=CCCCC4)nn3c2C)cc1
10,83%,Cc1ccc(Cc2c(C)nc3nc(SCC(=O)NCCN4CCCN(S(=O)(=O)c5ccccc5)CC4)nn3c2C)cc1
11,< 50% (inactive),Cc1ccc(Cc2c(C)nc3nc(SCC(=O)NCCN4CCCN(C(=O)c5ccccc5)CC4)nn3c2C)cc1
12,44% (inactive),Cc1ccc(Cc2c(C)nc3nc(SCC(=O)N4CCN(Cc5ccc(Cl)cc5)CC4)nn3c2C)cc1
13,38% (inactive),CCCNC(=O)CSc1nc2nc(C)c(Cc3ccc(C)cc3)c(C)n2n1
14,66%,Cc1ccc(Cc2c(C)nc3nc(SCC(=O)NCCN4CCN(Cc5ccccc5)CC4)nn3c2C)cc1
